Assay outcomes: PubChem, Broad Institute
PDI inh – inhibitors of human PDI, primary screen, biochemical, turbidity, single point, plate reader | Protein disulfide-isomerase (Homo sapiens), P07237 | PDI insulin aggregation turbidity, A650, 90 min | inhibition, % at 10 µM | 350,000 compounds, 0.052% hits | AID 588391, 2011;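 active = mean inhibition across replicates of 30% or more, whatever share of single replicates reach that level; inconclusive = mean inhibition below 30% while every single replicate reaches 30%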
RAD54 branch – inhibitors of human RAD54 branch migration, primary screen, biochemical, fluorescence, single point | inhibition, % at 10.4 µM | DNA repair and recombination protein RAD54-like (Homo sapiens), Q92698 | 360,000 compounds, 0.14% hits | RAD54 Holliday junction branch migration, FAM/BHQ fluorescence;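 active = mean normalized replicate activity at least 40 and at least half of replicates scoring 40 or more; inconclusive = only one of the two criteria met; inactive = mean below 40 and under half of replicates reaching 40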;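 also: 0% = median of neutral control wells and 100% = median of positive control wells; inhibitors cause a drop in the FAM fluorescence signal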
CAL PDZ FP-1 – untagged CAL PDZ binding inhibitors, primary screen, biochemical, fluorescence polarization, HTS; AID 602252, 2012; Golgi-associated PDZ and coiled-coil motif-containing protein (Homo sapiens), Q9HD26; inhibition, % at 24.9 µM; 300,000 compounds, 0.92% hits; purified CAL PDZ, TMR-peptide fluorescence polarization, 1 h;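 active = mean inhibition of at least 30% with at least half of replicates also reaching 30%; inconclusive = no clear call, values can overlap the other calls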;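 also: 0% = DMSO neutral control and 100% = excess unlabeled competitor peptide PRC23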
RAD52 inh – RAD52 DNA annealing inhibitors, primary screen, biochemical, FRET, single point, set 2. DNA repair protein RAD52 homolog (Homo sapiens), P43351. recombinant RAD52 DNA annealing, FRET fluorescence. inhibition, % at 18.7 µM. 360,000 compounds, 0.46% hits. AID 651710, 2012;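 active = every replicate showing at least 50% inhibition; inconclusive = mean inhibition at least 50% but not in every replicate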
ERp5 inh – inhibitors of ERp5-driven insulin aggregation, primary screen, biochemical, turbidity, absorbance 650 nm, single point; Protein disulfide-isomerase A6 (Homo sapiens), Q15084; 90 min; inhibition, % at 9.99 µM; 350,000 compounds, 0.05% hits; AID 651711, 2012;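 active = mean replicate inhibition above about 25%, with every replicate also reaching it, limit read from the data, passing the limit was not always enough; inconclusive = only one of those two criteria met; inactive = neither criterion met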
Target sequence (Q15084 whole entry, looked up): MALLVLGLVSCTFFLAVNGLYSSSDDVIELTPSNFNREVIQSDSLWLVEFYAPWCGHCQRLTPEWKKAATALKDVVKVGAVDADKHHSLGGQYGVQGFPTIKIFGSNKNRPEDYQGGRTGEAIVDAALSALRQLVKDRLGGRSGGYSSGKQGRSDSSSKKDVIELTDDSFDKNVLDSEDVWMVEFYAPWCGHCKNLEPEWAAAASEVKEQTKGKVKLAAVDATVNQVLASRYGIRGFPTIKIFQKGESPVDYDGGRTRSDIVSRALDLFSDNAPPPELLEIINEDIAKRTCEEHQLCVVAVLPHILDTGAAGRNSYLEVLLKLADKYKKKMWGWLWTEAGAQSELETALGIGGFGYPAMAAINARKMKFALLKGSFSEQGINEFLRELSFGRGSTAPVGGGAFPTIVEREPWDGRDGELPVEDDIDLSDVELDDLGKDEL
CAL PDZ FP-2 – CAL PDZ peptide-binding inhibitors, primary screen, biochemical, fluorescence polarization, Cer-tagged CAL PDZ, HTS; purified CAL PDZ, TMR-peptide fluorescence polarization, 1 h; inhibition, % at 20 µM; 330,000 compounds, 0.02% hits; AID 504414, 2011;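 active = highest replicate inhibition of at least 40%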;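 also: plate controls were DMSO neutral control wells for no effect and unlabeled competitor peptide control wells for full effect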
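Material – purified CerCALP PDZ construct · Detection – FP readout, S and P plane fluorescence · Measure – percent inhibition from loss of millipolarization · Controls – unlabelled peptide for full inhibition, DMSO wells as neutral · Probe or stimulus – TMR-labelled reporter peptide T*-PRC34 bound in PDZ groove · Times – 1 h at RT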
DNA binding – DNA binding of candidate compounds, dose response, artefact control for RAD54 inhibitor project, biochemical, fluorescence polarization, cherry-pick; AC50, µM (titrated, usually from 35 µM), without a hit: at the highest dose activity change, negative = DNA binding; AID 651673, 2012; shares compounds with RAD54 branch; Acridine orange-DNA displacement, 20 min; 460 compounds, 8% hits;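 active = signal drop giving an AC50 within twice the top valid tested concentration of each sample, actives reach about 35 µM in these data; inactive = activity opposite to expected, plus the rest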;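 also: polarization loss reports compound binding to salmon sperm DNA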
* hit, by the source's call; i = inactive; ? = inconclusive; / = no result shown. In the library only some 1% were active in any assay of this set; here they are far more common.

SMILES	PDI inh	RAD54 branch	CAL PDZ FP-1	RAD52 inh	ERp5 inh	CAL PDZ FP-2	DNA binding
COc1cc2[nH]c3c(=O)n(CCN4CCCCC4)cnc3c2cc1OC	1.9	54.8*	-2.5	/	/	-1.7	-14.7%
CC(C)(C)CN1CCNC(=O)C1CC(=O)NCCc1ccccc1C(F)(F)F (centres undefined)	-6.9	/	/	-14.4	-0.6	-1.0	/
CN(c1ccc(C(=O)N2CCCCC2)cc1)S(=O)(=O)c1ccccc1	-7.8	-4.1	3.8	/	/	-0.2	/
O=C(C[C@@H]1C[C@H]2c3cc(NS(=O)(=O)c4ccc(F)cc4)ccc3O[C@H]2[C@@H](CO)O1)NCc1ccncc1	/	-8.5	/	1.1	14.9	/	/
Cc1ccc(CSc2nnc(-c3ccncc3)n2C)cc1	1.9	/	-1.8	/	/	-4.1	/
CCOC(=O)c1c(C)n(C)c2ccc(OCC(O)CN3CCC(C)CC3)cc12 (centres undefined)	1.9	?	1.8	25.7	-0.2	-1.3	-7.6%
Cc1[nH]nc(Nc2ccccc2)c1[N+](=O)[O-]	-8.9	-1.7	-3.0	/	/	-1.0	/
CCN1CCc2c(sc(NC(=O)c3ccc(S(=O)(=O)N4CCOCC4)cc3)c2C(N)=O)C1	/	42.8	-0.4	27.1	7.6	-0.5	/
CCCCN(CC)CCNC(=O)c1cc2c(=O)n(C)c3ccccc3c2n1C	/	56.2*	/	7.8	-5.3	-1.9	-15.9%
Cc1cc(Cl)ccc1NC(=S)NCC(C)C	2.1	/	-3.1	1.3	-3.3	-0.3	/
CCN(CC)CCNc1ccc(CO)c2oc3ccccc3c(=O)c12	-12.0	80.2*	/	47.5	5.7	/	-23.0%
C[C@H]1CCCCO[C@@H](CN(C)Cc2ccccc2)[C@@H](C)CN([C@@H](C)CO)C(=O)c2cc(NS(=O)(=O)c3ccc(Cl)cc3)ccc2O1	/	-2.7	/	39.3	2.3	/	/
COC(=O)C1=C(C)Nc2nc3ccccc3n2C1c1ccccc1F (centres undefined)	-5.1	?	/	-14.8	3.3	/	-12.5%
CCCNC(=O)c1onc(CSc2ccc(F)cc2)c1C(=O)NCCOC	-2.2	1.9	-1.5	-12.0	4.6	0.6	/
Cc1ccc2nc3c(cc(C(=O)NCCc4ccccc4)c(=N)n3CCN3CCOCC3)c(=O)n2c1	-5.0	10.3	-2.4	/	/	-2.4	/
O=C(c1ccccn1)N1C[C@H]2[C@@H](c3ccccc31)[C@H](CO)N2C(=O)Nc1ccccc1Cl	/	5.9	/	-8.3	-3.6	/	/
C[C@H](CO)N1C[C@H](C)[C@H](CN(C)CC2CC2)Oc2c(NS(=O)(=O)c3cccs3)cccc2C1=O	/	1.7	/	14.8	2.5	/	/
COCC(=O)Nc1nc2ccc(C)cc2s1	-1.2	/	-3.5	/	/	-0.2	/
CCCNC(=O)C[C@@H]1C[C@H]2c3cc(NS(C)(=O)=O)ccc3O[C@H]2[C@H](CO)O1	/	-0.8	/	-0.2	/	/	/
COc1ccc2nc(C)cc(Nc3ccc(C)cc3)c2c1	2.3	57.0*	8.4	36.3	2.1	-3.8	15.5%
C[C@H](CO)N1C[C@H](C)[C@H](CN(C)Cc2ccc(C(=O)O)cc2)Oc2ccc(NC(=O)NC3CCCCC3)cc2CC1=O	/	1.0	/	-0.1	-14.1	/	/
CCCCNC(=O)CC1S/C(=N/N=C/c2ccc(OC)cc2)NC1=O (centres undefined)	1.3	/	0.7	-8.7	1.3	-0.7	/
CCN(CC)CCCNC(=O)c1cc2c(=O)n(C)c3ccccc3c2n1C	/	71.7*	/	18.1	4.0	-1.7	-22.1%
O=C(C1CCCCC1)N1CC2(C1)[C@H](c1ccccc1)[C@H](CO)N2Cc1nccs1	/	/	/	-12.8	1.1	/	/
COc1ccccc1O	-0.2	2.5	-3.7	0.2	0.4	-0.3	/
SMILES	PDI inh	RAD54 branch	CAL PDZ FP-1	RAD52 inh	ERp5 inh	CAL PDZ FP-2	DNA binding
CCOc1ccc(C(=O)NC2CC3CCCC(C2)N3Cc2ccccc2)cc1 (centres undefined)	-3.3	-11.1	-2.0	0.1	0.8	49.7*	/
CN(C)C(=O)C[C@H]1CC[C@@H]2[C@@H](COc3ccc(NC(=O)C4CCCCC4)cc3C(=O)N2C)O1	/	-11.9	/	-5.1	-1.6	/	/
COc1ccc2nc(C)cc(Nc3ccc(N4CCOCC4)cc3)c2c1	4.1	?	-0.6	/	/	-0.4	-4.7%
C[C@@H]1CN([C@@H](C)CO)C(=O)Cc2cc(NC(=O)CCN3CCOCC3)ccc2O[C@@H]1CN(C)C(=O)Nc1ccc(F)cc1	/	5.1	/	-0.8	2.1	/	/
Clc1ccc(-c2nc(NCCCN3CCOCC3)c3ccccc3n2)cc1	-1.7	23.8	/	1.6	-5.5	-4.3	/
Cc1ccc2c(c1)c1nc3ccccc3nc1n2CCN1CCOCC1	-5.0	63.4*	/	/	/	-2.1	2.0%
O=c1cc(CSc2n[nH]c(=O)n2C2CC2)c2ccc(O)cc2o1	12.8	?	/	-1.5	-2.2	/	-1.6%
CCc1noc(C)c1C(=O)N1CCN(S(=O)(=O)c2ccc(Cl)cc2)CC1	-1.9	-1.0	-13.6	-14.5	-7.1	-0.4	/
COc1ccc(CN2C3CCC2CC(NC(=O)c2cccc(F)c2)C3)cc1 (centres undefined)	1.3	-8.0	-0.8	-27.7	5.8	-0.9	/
CC(N)c1csc(Nc2nncc3ccccc23)n1 (centres undefined)	-4.3	70.2*	/	40.4	-4.8	/	-0.7%
COC(=O)c1cc(-c2ccccc2)sc1NC(=O)CN1C(=O)c2ccccc2C1=O	7.3	1.2	122.6*	/	/	0.0	/
Cc1cc(C)c2cccc(N)c2n1	10.4	-0.9	-3.3	-0.5	-0.9	-2.2	/
CCOC(=O)c1c(C)n(-c2ccc(C)cc2)c2ccc(OCC(O)CNCC3CCCO3)cc12 (centres undefined)	2.6	/	/	/	/	-2.2	/
CN(c1ccccc1)S(=O)(=O)c1cccc(C(=O)N2CCCCCC2)c1	0.4	-5.3	38.8*	0.4	11.2	-1.2	/
C/C(=C\C(=O)O)C(=O)Nc1nccs1	1.6	-13.4	-3.8	/	/	-0.5	/
CCOC(=O)c1cnc2c(C)cccc2c1NCCCN1CCOCC1	-3.5	95.1*	4.1	17.3	-0.9	-1.4	-18.6%
COc1cc2nc(N3CCNCC3)nc(N)c2cc1OC	16.8	64.2*	-2.0	/	/	-0.6	-9.3%
